Source: ChEMBL document CHEMBL4406888, “Synthesis of analogs of the Gwt1 inhibitor manogepix (APX001A) and in vitro evaluation against Cryptococcus spp” (Bioorg Med Chem Lett, 2019)
In brackets after ≈: the same amount, converted by molar mass.

Legend:
Cryptococcus gattii = assay: Antifungal activity against Cryptococcus gattii incubated for 72 hrs by broth micro dilution method; type: functional
Cryptococcus neoformans = assay: Antifungal activity against Cryptococcus neoformans incubated for 72 hrs by broth micro dilution method; type: functional
[1] = Half life in human liver microsomes at 1 uM preincubated for 5 mins followed by NADPH addition and measured for 45 mins by LC/MS analysis; type: ADME, Microsome; details: for t1/2: microsomes, 0.75 h, 1 µM
HepG2 = assay: Cytotoxicity against human HepG2 cells assessed as reduction in cell viability at 3 uM by CellTiter-Glo luminescent cell viability assay relative to control; type: cell-based; details: hepg2, 3 µM
[2] = biological target: T1, GPI-anchored wall transfer protein 1 (Candida albicans (strain SC5314 / ATCC MYA-2876) (Yeast)) (UniProt Q873N2); assay: Antifungal activity against Candida albicans GWT1 expressed in Saccharomyces cerevisiae assessed as overexpression ratio
T1 sequence (whole entry): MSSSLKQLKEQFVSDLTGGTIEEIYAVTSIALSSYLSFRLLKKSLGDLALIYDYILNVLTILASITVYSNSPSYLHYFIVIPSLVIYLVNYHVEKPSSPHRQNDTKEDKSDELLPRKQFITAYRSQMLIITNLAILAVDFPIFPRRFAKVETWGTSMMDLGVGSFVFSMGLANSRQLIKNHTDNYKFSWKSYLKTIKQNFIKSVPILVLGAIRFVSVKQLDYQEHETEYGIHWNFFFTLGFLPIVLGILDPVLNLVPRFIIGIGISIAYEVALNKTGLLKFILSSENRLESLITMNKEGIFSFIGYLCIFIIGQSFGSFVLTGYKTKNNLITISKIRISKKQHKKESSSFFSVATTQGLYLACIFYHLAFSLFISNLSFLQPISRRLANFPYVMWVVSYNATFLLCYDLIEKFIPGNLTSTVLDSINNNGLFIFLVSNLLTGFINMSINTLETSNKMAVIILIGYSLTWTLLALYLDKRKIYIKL
Summary of the method: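 MICs measured against S. cerevisiae strains expressing high and low levels of Gwt1. The value is the ratio of the two strains' MICs.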

[3] = biological target: T2, PIGW (glucosaminyl-phosphatidylinositol-acyltransferase) (Homo sapiens, UniProt Q7Z7B1); assay: Inhibition of human PIGW expressed in Saccharomyces cerevisiae at 16 uM by spectrophotometric analysis relative to control; details: Saccharomyces cerevisiae expressing human PIGW
T2 sequence (Q7Z7B1 whole entry): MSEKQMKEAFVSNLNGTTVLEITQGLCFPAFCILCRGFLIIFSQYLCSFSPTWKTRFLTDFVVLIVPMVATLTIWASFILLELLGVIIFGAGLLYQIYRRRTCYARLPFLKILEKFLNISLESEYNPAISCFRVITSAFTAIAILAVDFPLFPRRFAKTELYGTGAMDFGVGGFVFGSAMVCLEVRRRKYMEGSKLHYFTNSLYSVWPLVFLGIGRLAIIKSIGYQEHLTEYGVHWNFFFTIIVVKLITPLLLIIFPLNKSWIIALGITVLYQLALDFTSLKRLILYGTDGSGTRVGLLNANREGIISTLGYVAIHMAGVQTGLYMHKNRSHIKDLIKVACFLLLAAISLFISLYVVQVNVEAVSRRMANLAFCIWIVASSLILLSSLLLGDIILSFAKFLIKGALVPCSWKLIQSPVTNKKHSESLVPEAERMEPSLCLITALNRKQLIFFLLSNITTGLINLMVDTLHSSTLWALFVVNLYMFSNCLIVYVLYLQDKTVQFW

MIC (Cryptococcus gattii)	MIC (Cryptococcus neoformans)	t1/2 [1]	half-life at 1 µM ([1]; liver microsomes)	Structure (SMILES)	Cell viability (% of control) (HepG2)	Ratio [2]	inhibition at 16 µM [3]
0.008 µg/mL (≈ 0.0234 µM)	0.031 µg/mL (≈ 0.0908 µM)			Nc1ncccc1-c1cc(Cc2ccc(Cc3ccccc3)cc2)no1			
> 4 µg/mL	> 4 µg/mL			Nc1ncccc1-c1cc(Cc2ccc(CNCc3ccn[nH]3)cc2)no1			
0.016 µg/mL (≈ 0.0483 µM)	0.016 µg/mL (≈ 0.0483 µM)	3.15 min		Nc1ncccc1-c1cc(Cc2ccc(Cc3ccco3)cc2)no1			
0.031 µg/mL (≈ 0.0867 µM)	0.031 µg/mL (≈ 0.0867 µM)			Nc1ncccc1-c1cc(Cc2ccc(OCc3ccccc3)cc2)no1			
0.063 µg/mL (≈ 0.176 µM)	0.125 µg/mL (≈ 0.35 µM)			Nc1ncccc1-c1cc(Cc2ccc(COc3ccccc3)cc2)no1			
0.016 µg/mL (≈ 0.0444 µM)	0.031 µg/mL (≈ 0.086 µM)			Nc1ncccc1-c1cc(Cc2ccc(Cc3cccc(F)n3)cc2)no1			
> 4 µg/mL	> 4 µg/mL			Cc1nccc(NCc2ccc(Cc3cc(-c4cccnc4N)on3)cc2)n1			
0.5 µg/mL (≈ 1.41 µM)	0.5 µg/mL (≈ 1.41 µM)			Nc1ncccc1-c1cc(Cc2ccc(CCc3ccccc3)cc2)no1			
0.25 µg/mL (≈ 0.666 µM)	0.25 µg/mL (≈ 0.666 µM)			Nc1ncccc1-c1cc(Cc2ccc(CNc3cccc(F)n3)cc2)no1			
0.063 µg/mL (≈ 0.177 µM)	0.125 µg/mL (≈ 0.351 µM)			Nc1ncccc1-c1cc(Cc2ccc(CNc3ccccc3)cc2)no1			

Continued, compound first:

Structure (SMILES)	MIC (Cryptococcus gattii)	MIC (Cryptococcus neoformans)	t1/2 [1]	half-life at 1 µM ([1]; liver microsomes)	Cell viability (% of control) (HepG2)	Ratio [2]	inhibition at 16 µM [3]
Cc1occc1COc1ccc(Cc2cc(-c3cccnc3N)on2)cn1	2 µg/mL (≈ 5.52 µM)	2 µg/mL (≈ 5.52 µM)					
Nc1ncccc1-c1cc(Cc2ccc(OCc3ccncc3)cc2)no1	0.008 µg/mL (≈ 0.0223 µM)	0.016 µg/mL (≈ 0.0446 µM)	17.3 min				
Nc1ncccc1-c1cc(Cc2ccc(OCCc3ccccc3F)nc2)no1	0.031 µg/mL (≈ 0.0794 µM)	0.031 µg/mL (≈ 0.0794 µM)					
Nc1ncccc1-c1cc(Cc2ccc(Cc3ccc(F)o3)cc2)no1	0.016 µg/mL (≈ 0.0458 µM)	0.016 µg/mL (≈ 0.0458 µM)	14.4 min				
Nc1ncccc1-c1cc(Cc2ccc(Nc3ccccc3F)nc2)no1	0.016 µg/mL (≈ 0.0443 µM)	0.016 µg/mL (≈ 0.0443 µM)	37.1 min				
Nc1ncccc1-c1cc(Cc2ccc(Oc3ccccc3F)nc2)no1	0.031 µg/mL (≈ 0.0855 µM)	0.016 µg/mL (≈ 0.0442 µM)					
Nc1ncccc1-c1cc(Cc2ccc(OCc3cccc(F)c3)nc2)no1	0.016 µg/mL (≈ 0.0425 µM)	0.016 µg/mL (≈ 0.0425 µM)	62.3 min		97%	8	5%
Nc1ncccc1-c1cc(Cc2ccc(OCc3ccoc3)nc2)no1	0.031 µg/mL (≈ 0.089 µM)	0.016 µg/mL (≈ 0.0459 µM)					
Nc1ncccc1-c1cc(Cc2ccc(Cn3cccn3)cc2)no1	0.063 µg/mL (≈ 0.19 µM)	0.25 µg/mL (≈ 0.754 µM)					
Nc1ncccc1-c1cc(Cc2ccc(Oc3cccc(F)n3)cc2)no1	0.004 µg/mL (≈ 0.011 µM)	0.008 µg/mL (≈ 0.0221 µM)	43 min		93%	16	0%
Nc1ncccc1-c1cc(Cc2ccnc(OCCc3cccc(F)c3)c2)no1	1 µg/mL (≈ 2.56 µM)	0.5 µg/mL (≈ 1.28 µM)					
Nc1ncccc1-c1cc(Cc2ccc(OCC3CC3)nc2)no1	0.016 µg/mL (≈ 0.0496 µM)	0.031 µg/mL (≈ 0.0962 µM)					
Nc1ncccc1-c1cc(Cc2ccc(OCc3ccncc3)nc2)no1	0.008 µg/mL (≈ 0.0223 µM)	0.008 µg/mL (≈ 0.0223 µM)	20.3 min				
Nc1ncccc1-c1cc(Cc2ccc(Oc3ccccn3)cc2)no1	0.008 µg/mL (≈ 0.0232 µM)	0.016 µg/mL (≈ 0.0465 µM)	61.5 min		77%		
Nc1ncccc1-c1cc(Cc2ccc(OCCc3cccc(F)c3)nc2)no1	0.063 µg/mL (≈ 0.161 µM)	0.063 µg/mL (≈ 0.161 µM)					
Nc1ncccc1-c1cc(Cc2ccc(OCc3ccccc3F)nc2)no1	0.031 µg/mL (≈ 0.0824 µM)	0.031 µg/mL (≈ 0.0824 µM)					
Nc1ncccc1-c1cc(Cc2ccc(OCC3CCC3)nc2)no1	0.008 µg/mL (≈ 0.0238 µM)	0.016 µg/mL (≈ 0.0476 µM)	4.65 min				
Nc1ncccc1-c1cc(Cc2ccc(Oc3cccc(F)c3)nc2)no1	0.016 µg/mL (≈ 0.0442 µM)	0.008 µg/mL (≈ 0.0221 µM)	93.9 min		102%	8	0%
CC(Oc1ccc(Cc2cc(-c3cccnc3N)on2)cn1)c1ccccc1F (configuration not stated)	0.5 µg/mL (≈ 1.28 µM)	0.25 µg/mL (≈ 0.64 µM)					
Nc1ncccc1-c1cc(Cc2ccc(COc3ccccn3)cc2)no1 [MANOGEPIX]	0.125 µg/mL (≈ 0.349 µM)	0.25 µg/mL (≈ 0.698 µM)	49.9 min		98%	8	0%
Nc1ncccc1-c1cc(Cc2ccc(OCc3cccc(Cl)c3)nc2)no1	0.016 µg/mL (≈ 0.0407 µM)	0.016 µg/mL (≈ 0.0407 µM)			98%	4	80%
Nc1ncccc1-c1cc(Cc2ccnc(OCc3cccc(F)c3)c2)no1	0.031 µg/mL (≈ 0.0824 µM)	0.031 µg/mL (≈ 0.0824 µM)					
O=C(c1ccc(F)cc1)C1CCN(CCn2c(=O)[nH]c3ccccc3c2=O)CC1 [KETANSERIN]				40.8 min			
